# Results from different studies.
# Protocols differ between the studies behind these lines.
# Target: Insulin-like growth factor 1 receptor (IGF1R, Homo sapiens, UniProt P08069)
SMILES,test,conditions,remaining binding
Cc1cnn2ncc(-c3ccnc(N(C)C)n3)c2c1,binding,1 µM,100%
O=C(c1ccc(Nc2nccc(-c3cc4ccccc4s3)n2)cc1)N1CCC(N2CCCC2)CC1,"binding, competition with immobilised ligand",1 µM,100%
O=C(Nc1c[nH]nc1C(=O)NC1CCNCC1)c1cc(F)cc(F)c1,"binding, competition with immobilised ligand",1 µM,100%
Nc1ncc2c(n1)-c1c([nH]c3ccc(C#CC4CC4)cc13)CCCC2,"binding, competition with immobilised ligand",1 µM,100%
CCN1CCN(Cc2ccc(C(=O)Nc3ccc(C)c(Oc4ccc5c(c4)CC(=O)N5)c3)cc2C(F)(F)F)CC1,"binding, competition with immobilised ligand",1 µM,100%
CN(C)c1nccc(-c2cnc3ncccn23)n1,binding,1 µM,89%
FC(F)(F)Oc1cccc(-c2cnc3ccc(-c4ccncc4)nn23)c1,"cell-free assay, competition with immobilised ligand",5 µM,86%
O=C(c1ccc(Nc2ncc(Cl)c(-c3ccc(Cl)s3)n2)cc1)N1CCC(N2CCCC2)CC1,"binding, competition with immobilised ligand",1 µM,19%
C[C@@H]1CN(c2ccc3ncc(-c4ccc5[nH]nc(C6CC6)c5c4)n3n2)C[C@H](C)O1,"binding, competition with immobilised ligand",50 nM,99%
CCOCCn1cc(C(=O)Nc2ccc(-n3nc(-c4cccnc4)cc3C(F)(F)F)cn2)ccc1=O,"cell-free assay, competition with immobilised ligand",1 µM,96%
C=CC(=O)N1CCC(C(=O)NCC(=O)N2CCN(c3nc(-c4cnc(N)nc4C(F)F)nc(N4CCOCC4)n3)CC2)CC1,"binding, competition with immobilised ligand",1 µM,100%
CN(CCCC(F)(F)F)c1nccc(-c2cnn3ncccc23)n1,binding,1 µM,100%
Cn1nc(C(=O)NCc2ccc(C(=O)O)cc2)cc1-c1ccc2[nH]ccc2c1,"cell-free assay, competition with immobilised ligand",0.1 µM,91%
CNC(=O)[C@@H]1CC[C@@H](n2c(-c3ccc4cnccc4c3)nc3ccc(C(=O)NCc4cccc(C(N)=O)c4)cc32)C1,"binding, competition with immobilised ligand",1 µM,100%
Cc1cc(NC(=O)c2cccc(S(F)(F)(F)(F)F)c2)cc(-n2ccn3nc(-c4cccnc4)cc23)c1,"cell-free assay, competition with immobilised ligand",1 µM,100%
c1cnn2ncc(-c3ccnc(N4CCC45COC5)n3)c2c1,binding,1 µM,97%
Cc1cnc(Nc2ccc(C(=O)N3CCC(N4CCCC4)CC3)cc2)nc1-c1cc2ccccc2s1,"binding, competition with immobilised ligand",1 µM,45%
Cc1nc(C2CCN(C(=O)c3ccc(OC(F)(F)F)cc3N)CC2)c2ncc(N3CCN(C)CC3)cc2n1,"cell-free assay, competition with immobilised ligand",1 µM,91%
N[C@H]1CCN(c2nccc(-c3cnn4ncccc34)n2)C1,binding,1 µM,81%
COc1ccc2c(c1)O[C@@H](c1ccc(OC)c(OC)c1)C[C@H]2NC(=O)C1(c2ccc3c(c2)OC(F)(F)O3)CC1,"cell-free assay, competition with immobilised ligand",1 µM,90%
C[C@@H]1CCN(c2nccc(-c3cnn4ncccc34)n2)C1,binding,1 µM,53%
CN(c1ccnc(CNc2nc(Nc3ccc4c(c3)CC(=O)N4)ncc2C(F)(F)F)n1)S(C)(=O)=O,"cell-free assay, competition with immobilised ligand",1 µM,100%
N#Cc1ccccc1CSc1nnc2c(n1)[nH]c1ccccc12,"binding, competition with immobilised ligand",10 µM,91%
NS(=O)(=O)c1cc(NC(=O)Cc2ccccc2)ccc1Oc1cccc(Cl)c1,"cell-free assay, competition with immobilised ligand",1 µM,100%
CC(C)(C)c1ccc(-c2nc(CBr)nn2-c2cccc(O)c2)cc1,"cell-free assay, competition with immobilised ligand",10 µM,95%
